The test system of series [1] is Mus musculus. Nature of the series: Inhibitory effects on arachidonic acid (AA) induced mouse ear edema at a dose of 100 ug/ear. It counts as functional. In a few lines: (§1)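 Male ICR mice (30–40 g, 10–15 per group). Compound in 25 μL acetone/pyridine/water 97:2:1 with arachidonic acid (50 mg/mL) applied to inner surface of one ear. After 1 h, CO2 sacrifice, 6-mm disk punched, edema measured as change in wet weight versus controls.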

The species named for series [2] is Rattus norvegicus. Nature of the series: Inhibitory effects on passive cutaneous anaphylaxis in rats at a dose of 1 mg/site. It counts as functional. In a few lines: (§2)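 Male SD rats, eight per group, sensitized intradermally at two dorsal sites with 0.05 mL anti-ovalbumin rat IgE serum diluted 1:8 in 0.9% saline. Compound applied topically to those sites 5 h before iv challenge 48 h later with 2 mg ovalbumin plus 5 mg Evans blue in 1 mL. Extravasated dye measured 30 min later; percent inhibition versus control group.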

For series [3], the species on record is Oryctolagus cuniculus. Nature of the series: Compound was evaluated for primary irritation test by applying at the intact site and the average score was reported. Number of animals tested =6. The class given is toxicity, organism-based. Conditions: rabbit, in vivo, topical_or_ocular. The gist of the method: (§3)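 Rabbit backs shaved and depilated; 0.5 g compound applied to four sites (two intact, two abraded) under gauze for 24 h. Sites examined grossly 24 and 72 h after removing covering; scored by Draize method.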

The species entered for series [4] is Oryctolagus cuniculus. Nature of the series: Compound was evaluated for primary irritation test by applying at the abraded site and the average score was reported. Number of animals tested =6. It counts as toxicity, organism-based. Conditions: rabbit, in vivo, topical_or_ocular. In a few lines:
as §3

For series [5], the species on record is Mus musculus. Nature of the series: Inhibitory effects on delayed type hypersensitive reaction in mouse ears at a dose of 300 ug/site. The class given is functional. The gist of the method:
(§4)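 ICR mice, 10 or 12 per group, sensitized by abdominal swabbing with 0.1 mL antigen in acetone (7% picryl chloride or 1% OXA). DTH response assessed in mouse ears.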

For series [6], the species on record is Rattus norvegicus. In words: Evaluated for its antioxidative effect using the thiobarbituric acid (TBA) method in rat. It counts as functional. In a few lines:
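Test sample in 67 mM phosphate buffer pH 7.4 mixed with 10% male Wistar rat (300–400 g) forebrain homogenate. Shaken 1 h at 37 °C, deproteinated with 20% TCA. Supernatant heated 10 min at 100 °C with 1.2% thiobarbiturate; absorbance read at 532 nm.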

The species named for series [7] is Rattus norvegicus. Nature of the series: Compound was evaluated for its inhibitory effects on passive cutaneous anaphylaxis in rats at a dose of 1 mg/site. It counts as functional. In a few lines:
as §2

For series [8], the system named is Mus musculus. Nature of the series: Evaluated for its inhibitory effects on 12-O-tetradecanoylphorbol-13-acetate (TPA) -induced edema in mouse ear at a dose of 100 ug/site. The class given is functional. The gist of the method:
(§5)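 Male ICR mice, 30–40 g, 10–15 per group. Test compound applied in 25 μL acetone/pyridine/water 97:2:1 containing TPA (200 μg/mL) to the inner surface of one ear. Killed with CO2 5 h later; 6-mm ear punch weighed wet for edema. ED50 taken from three-point dose titration curves.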

The species named for series [9] is Mus musculus. In words: Compound was evaluated for its effective dose to inhibit oxazolone- induced delayed type hypersensitivity. The class given is functional. The gist of the method: as §4
The species entered for series [10] is Rattus norvegicus. In words: Compound was evaluated for its inhibitory effects on passive cutaneous anaphylaxis in rats at a dose of 2.5 mg/site. It counts as functional. The gist of the method:
as §2

Series [11] has as its system Mus musculus. Nature of the series: Compound was evaluated for its inhibitory effects on 12-O-tetradecanoylphorbol-13-acetate -induced edema. It counts as functional. The gist of the method:
as §5

The species entered for series [12] is Mus musculus. In words: Compound was evaluated for its effective dose to inhibit picryl chloride induced delayed type hypersensitivity. It counts as functional. The gist of the method: as §4
For series [13], the system named is Mus musculus. Nature of the series: Compound was evaluated for its inhibitory effects on arachidonic acid induced ear edema at a dose of 100 (ug / ear). The class given is functional. The gist of the method: as §1

Data on 13 compounds can be found in ChEMBL document CHEMBL1127556, “Synthesis and topical antiinflammatory and antiallergic activities of antioxidant o-aminophenol derivatives” (J Med Chem, 1994).

Values after ≈ are worked out from the molar mass of the structure shown.

On to `Cc1ccc(O)c(NCCCN2CCN(C(c3ccccc3)c3ccc(Cl)cc3)CC2)c1` (stereo not drawn), for which the Inhibition in the series on Mus musculus [1] was determined as 67.7%; in the series filed under Rattus norvegicus [2] it was 48.5%; in the series listed under Mus musculus [5], 62%. Besides, the Average score in the series filed under Oryctolagus cuniculus [3] and in the series filed under Oryctolagus cuniculus [4] was 0 each time. Moreover, in the series filed under Rattus norvegicus [6], the IC50 was found to be 0.12 µg/mL (≈ 0.267 µM).
With `Cc1ccc(O)c(NCCCN2CCN(C(c3ccccc3)c3ccccc3)CC2)c1`, the Inhibition was determined as 51% with Mus musculus [1], 11.2% in the series listed under Rattus norvegicus [2] and 79.3% in the series filed under Mus musculus [5]. The compound further displayed an IC50 in the series filed under Rattus norvegicus [6] of 0.038 µg/mL (≈ 0.0914 µM).
Consider `Cc1ccc(O)c(NCCCN2CCC(OC(c3ccccc3)c3ccccc3)CC2)c1`, for which the Inhibition in the series with Mus musculus [1] is 61.8%; in the series listed under Rattus norvegicus [7] it was 28.3%; in the series listed under Mus musculus [5], 28.1%. In the series listed under Rattus norvegicus [6], this compound gave an IC50 of 0.036 µg/mL (≈ 0.0836 µM).
Turning to `Cc1ccc(O)c(N(CCCN2CCN(C(c3ccccc3)c3ccc(Cl)cc3)CC2)C(C)C)c1` (stereo not drawn), in the series with Mus musculus [8], the Inhibition is on record as 44.4%. The compound further displayed an IC50 in the series listed under Rattus norvegicus [6] of 0.44 µg/mL (≈ 0.894 µM).
On to `CC(C)N(CCCN1CCN(C(c2ccccc2)c2ccc(Cl)cc2)CC1)c1cc(C(C)(C)C)ccc1O` (stereo not drawn), for which the Inhibition in the series with Mus musculus [8] was 40.3%. In the series filed under Rattus norvegicus [6], this compound registered an IC50 of 0.39 µg/mL (≈ 0.73 µM).
As for `Cc1ccc(O)c(NCCCN2CCC(C(O)(c3ccc(F)cc3)c3ccc(F)cc3)CC2)c1`, the Inhibition in the series with Mus musculus [8] was determined as 86.9%; in the series filed under Rattus norvegicus [2], 25.4%. In addition, in the series listed under Rattus norvegicus [6], it took 0.025 µg/mL (≈ 0.0536 µM) to reach half-maximal inhibition (IC50).
On to `Cc1ccc(O)c(N(C)CCCN2CCN(C(c3ccccc3)c3ccc(Cl)cc3)CC2)c1` (stereo not drawn), for which, in the series with Mus musculus [8], the Inhibition was 51.8%. Moreover, in the series listed under Rattus norvegicus [6], it took 0.27 µg/mL (≈ 0.582 µM) to reach half-maximal inhibition (IC50).
Consider `Cc1ccc(O)c(NCCCN2CCC(OC(c3ccccc3)c3ccc(Cl)cc3)CC2)c1` (stereo not drawn), for which the Inhibition in the series with Mus musculus [1] came out at 53.6%; in the series on Mus musculus [8] it was 86%; in the series filed under Rattus norvegicus [2] it was 26%; in the series listed under Mus musculus [5], 31.3%. In the series filed under Rattus norvegicus [6], this compound displayed an IC50 of 0.084 µg/mL (≈ 0.181 µM).
`Cc1ccc(O)c(N(CCCN2CCN(C(c3ccc(Cl)cc3)c3ccc(Cl)cc3)CC2)C(C)C)c1` displayed an Inhibition in the series with Mus musculus [8] of 26.4%. Further, the IC50 in the series filed under Rattus norvegicus [6] amounted to 2.2 µg/mL (≈ 4.18 µM).
`Cc1ccc(O)c(NCCN2CCN(C(c3ccccc3)c3ccccc3)CC2)c1`: the Inhibition in the series with Mus musculus [1] is reported as 48.1%; in the series on Mus musculus [8], 75.3%; in the series filed under Rattus norvegicus [2] it was 32.8%; in the series filed under Mus musculus [5], 62%. The compound also gave an IC50 in the series listed under Rattus norvegicus [6] of 0.045 µg/mL (≈ 0.112 µM).
In the case of `Cc1ccc(O)c(NCCCN2CCC(C(O)(c3ccccc3)c3ccc(Cl)cc3)CC2)c1` (stereo not drawn), the Inhibition came to 43.7% in the series on Mus musculus [1], 97.5% with Mus musculus [8], 39.2% in the series listed under Rattus norvegicus [2] and 80.4% in the series filed under Mus musculus [5]. Besides, the Average score in the series filed under Oryctolagus cuniculus [3] and in the series listed under Oryctolagus cuniculus [4] was 0 in each case. In the series listed under Rattus norvegicus [6], half-maximal inhibition (IC50) required 0.041 µg/mL (≈ 0.0882 µM).
`Cc1ccc(O)c(NCCCN2CCN(C(c3ccc(F)cc3)c3ccc(F)cc3)CC2)c1`: the Inhibition in the series on Mus musculus [1] is listed as 51%; in the series listed under Rattus norvegicus [2], 31.7%; in the series listed under Rattus norvegicus [10], 51.9%; in the series listed under Mus musculus [5], 79.2%. In addition, the Average score in the series filed under Oryctolagus cuniculus [3] and in the series filed under Oryctolagus cuniculus [4] was 0 each time. Also, the ED50 in the series filed under Mus musculus [9] is 47.8 µg/mL (≈ 106 µM); in the series with Mus musculus [11], 47 µg/mL (≈ 104 µM); in the series filed under Mus musculus [12], 52.9 µg/mL (≈ 117 µM); with Mus musculus [13], 107.9 µg/mL (≈ 239 µM). Moreover, in the series filed under Rattus norvegicus [6], half-maximal inhibition (IC50) required 0.1 µg/mL (≈ 0.221 µM).
In the case of `Cc1ccc(O)c(N(CCCN2CCC(C(O)(c3ccccc3)c3ccc(Cl)cc3)CC2)C(C)C)c1` (stereo not drawn), the Inhibition with Mus musculus [1] turned out to be 48.5%; in the series with Mus musculus [8] it was 89.3%; in the series filed under Rattus norvegicus [2] it was 48.3%; in the series listed under Mus musculus [5], 18.7%. This compound returned an IC50 in the series listed under Rattus norvegicus [6] of 1 µg/mL (≈ 1.97 µM).

As a reminder, the Inhibition is the change of the read-out against control, counted positive when it falls. Low readings indicate a response near the control, high ones a response far below the control. As usually defined, the IC50 is the point on the concentration scale where inhibition reaches its midpoint. A higher IC50 goes with weaker potency in that assay.
